Assay results from ChEMBL document CHEMBL1177846, “Benzylidene/2-chlorobenzylidene hydrazides: synthesis, antimicrobial activity, QSAR studies and antiviral evaluation” (Eur J Med Chem, 2010).
Converted amounts (≈) assume the structure as drawn. The source made the active and inactive calls. No cut-off for these calls is given here.

Key:
Sindbis virus = experiment: Antiviral activity against Simbidis virus infected in african green monkey Vero cells assessed as inhibition of virus-induced cytopathic effect after 3 days by MTS assay; format: functional, organism-based
Summary of the method: (§1)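 Confluent cell monolayers were infected with 100 CCID50 of virus and allowed 2 h adsorption at 37 °C. Virus was then removed and serial compound dilutions were added. Cultures were incubated at 37 °C for 3 days, until CPE was complete in the untreated virus control. EC50 was the concentration giving 50% inhibition of virus-induced CPE, by visual score or by MTS formazan cell viability.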

Escherichia coli = experiment: Antibacterial activity against Escherichia coli after 24 hrs by serial dilution method; format: functional
Vaccinia virus = experiment: Antiviral activity against Vaccinia virus infected in human HEL cells assessed as inhibition of virus-induced cytopathic effect after 3 days by MTS assay; format: functional, organism-based; details: Orthopoxvirus vaccinia; summary of the method: as §1
[1] = tested on: Mammalian orthoreovirus 1; experiment: Antiviral activity against Reovirus 1 infected in african green monkey Vero cells assessed as inhibition of virus-induced cytopathic effect after 3 days by MTS assay; format: functional, organism-based; summary of the method: as §1
Candida albicans = experiment: Antifungal activity against Candida albicans after 48 hrs by serial dilution method; format: functional
Summary of the method: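 Serial compound dilutions in Sabouraud dextrose broth (tube dilution), incubated 37 °C for 48 h. MIC was read as the lowest concentration with no growth.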

[2] = tested on: Vesicular stomatitis virus; experiment: Antiviral activity against VSV infected in human HeLa cells assessed as inhibition of virus-induced cytopathic effect after 3 days by MTS assay; format: functional, organism-based; details: 72 h; summary of the method: as §1
[3] = tested on: Vesicular stomatitis virus; experiment: Antiviral activity against VSV infected in human HEL cells assessed as inhibition of virus-induced cytopathic effect after 3 days by MTS assay; format: functional, organism-based; summary of the method: as §1
Influenza A virus [4] = experiment: Antiviral activity against influenza A virus H3N2 infected in MDCK cells assessed as inhibition of virus-induced cytopathic effect after 3 days by MTS assay; format: functional, organism-based; summary of the method: as §1
Punta Toro virus = experiment: Antiviral activity against Punta toro virus infected in african green monkey Vero cells assessed as inhibition of virus-induced cytopathic effect after 3 days by MTS assay; format: functional, organism-based; summary of the method: as §1
Felid alphaherpesvirus 1 = experiment: Antiviral activity against Feline herpesvirus 1 infected in […] cells assessed as inhibition of virus-induced cytopathic effect after 3 days by MTS assay; format: functional, organism-based; summary of the method: as §1
Staphylococcus aureus = experiment: Antibacterial activity against Staphylococcus aureus after 24 hrs by serial dilution method; format: functional
Aspergillus niger = experiment: Antifungal activity against Aspergillus niger after 7 days by serial dilution method; format: functional
[5] = (§2) Cytotoxicity against human HeLa cells after 3 days by MTS assay; format: cell-based; details: HeLa cells
Summary of the method: (§3)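 Uninfected HeLa cells were run in parallel with the antiviral assay and exposed to serial compound dilutions. CC50 is the 50% cytotoxic concentration from colorimetric formazan-based MTS cell viability.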

HeLa = experiment: as §2; format: cell-based; details: hela, 72 h; summary of the method: as §3
Human alphaherpesvirus 1 [6] = experiment: Antiviral activity against Herpes simplex virus 1 KOS infected in human HEL cells assessed as inhibition of virus-induced cytopathic effect after 3 days by MTS assay; format: functional, organism-based; summary of the method: as §1
Coxsackievirus B4 [7] = experiment: Antiviral activity against Coxsackie virus B4 infected in human HeLa cells assessed as inhibition of virus-induced cytopathic effect after 3 days by MTS assay; format: functional, organism-based; details: Enterovirus B, 72 h; summary of the method: as §1
Human alphaherpesvirus 1 [8] = experiment: Antiviral activity against acyclovir-resistant […] kinase-deficient HSV1 KOS infected in human HEL cells assessed as inhibition of virus-induced cytopathic effect after 3 days by MTS assay; format: functional, organism-based; summary of the method: as §1
Human respirovirus 3 = experiment: Antiviral activity against Parainfluenza 3 virus infected in african green monkey Vero cells assessed as inhibition of virus-induced cytopathic effect after 3 days by MTS assay; format: functional, organism-based; summary of the method: as §1
Bacillus subtilis = experiment: Antibacterial activity against Bacillus subtilis after 24 hrs by serial dilution method; format: functional
[9] = tested on: Respiratory syncytial virus; experiment: Antiviral activity against RSV infected in human HeLa cells assessed as inhibition of virus-induced cytopathic effect after 3 days by MTS assay; format: functional, organism-based; details: 72 h; summary of the method: as §1
Human alphaherpesvirus 2 = experiment: Antiviral activity against Herpes simplex virus 2 G infected in human HEL cells assessed as inhibition of virus-induced cytopathic effect after 3 days by MTS assay; format: functional, organism-based; details: strain G; summary of the method: as §1
Influenza A virus [10] = experiment: Antiviral activity against influenza A virus H1N1 infected in MDCK cells assessed as inhibition of virus-induced cytopathic effect after 3 days by MTS assay; format: functional, organism-based; summary of the method: as §1
Influenza B virus = experiment: Antiviral activity against influenza B virus infected in MDCK cells assessed as inhibition of virus-induced cytopathic effect after 3 days by MTS assay; format: functional, organism-based; summary of the method: as §1
Feline coronavirus = experiment: Antiviral activity against Feline caronavirus infected in […] cells assessed as inhibition of virus-induced cytopathic effect after 3 days by MTS assay; format: functional, organism-based; summary of the method: as §1
Coxsackievirus B4 [11] = experiment: Antiviral activity against Coxsackie virus B4 infected in african green monkey Vero cells assessed as inhibition of virus-induced cytopathic effect after 3 days by MTS assay; format: functional, organism-based; summary of the method: as §1

COc1cc(OC)cc(C(=O)N/N=C/c2ccccc2Cl)c1
inhibition (Sindbis virus): inactive
MBC (Escherichia coli): >0.157 uM/ml
inhibition (Vaccinia virus): inactive
inhibition [1]: inactive
-logMIC (Candida albicans): 2.01
MFC (Candida albicans): 0.019 uM/ml
EC50 [2]: 13.2 µg/mL (≈ 41.4 µM)
inhibition [3]: inactive
inhibition (Influenza A virus [4]): inactive
inhibition (Punta Toro virus): inactive
inhibition (Felid alphaherpesvirus 1): inactive
MBC (Staphylococcus aureus): >0.157 uM/ml
-logMIC (Aspergillus niger): 1.56
MFC (Aspergillus niger): >0.157 uM/ml
MCC at 72 h [5]: 100 µg/mL
CC50 (HeLa): 64 µg/mL (≈ 201 µM)
inhibition (Human alphaherpesvirus 1 [6]): inactive
EC50 (Coxsackievirus B4 [7]): > 20 µg/mL
inhibition (Human alphaherpesvirus 1 [8]): inactive
inhibition (Human respirovirus 3): inactive
MBC (Bacillus subtilis): 0.039 uM/ml
EC50 [9]: > 20 µg/mL
inhibition (Human alphaherpesvirus 2): inactive
inhibition (Influenza A virus [10]): inactive
inhibition (Influenza B virus): inactive
inhibition (Feline coronavirus): inactive
inhibition (Coxsackievirus B4 [11]): inactive
